OX1R antag-1 – antagonists of human orexin 1 receptor (OX1R). Orexin/Hypocretin receptor type 1 (Homo sapiens), O43613. inhibition, % at 6.6 µM. 1.8% of 330,000 active. AID 485270, 2010. OX1R-expressing cells, FRET antagonist read-out; in the data active = inhibition mostly above about 38%, no sharp cut-off; inactive = mostly below about 40%
OX1R antag-2 – OX1R (HCRTR1) antagonists, primary screen, fluorescence, CHO/OX1R cells, Fluo-8 calcium, orexin A; Fluo-8 calcium fluorescence; 0.43% of 330,000 active; AID 434989, 2010; Orexin/Hypocretin receptor type 1 (Homo sapiens), O43613; inhibition, % at 5 µM;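 active = inhibition above its plate's threshold, mean inhibition of all tested compounds on the plate plus 3 SD, cut at about 37% in these data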
OXTR ag – human OXTR agonists, primary screen, fluorescence, CHO-OTR cells, Fluo-8 calcium. Fluo-8 calcium fluorescence; normalized: DMSO 0%, oxytocin 100%. activation, % at 3 µM. 0.32% of 320,000 active. AID 2435, 2010;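 active = activation above the mean of all tested compounds plus 3 SD, cutoff set per screening run, cut at about 20% in these data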;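 note: peak over basal fluorescence ratio from a 100 s FLIPR kinetic read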
CHO parental Ca – ATP-evoked calcium signal inhibitors, parental CHO, primary screen, counter-screen for OX1R antagonist project, cell-based, fluorescence, Fluo-8 calcium dye; parental CHO-K1, ATP-induced calcium, Fluo-8 fluorescence; inhibition, % at 5.6 µM; 0.63% of 330,000 active; AID 463079, 2010;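 active = inhibition above that plate's mean sample inhibition plus 3 SD, cut at about 26% in these data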
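Measured by: calcium-sensitive Fluo-8 fluorescence / Test system: CHO parental line / Controls: ATP-challenged DMSO wells low, unchallenged DMSO wells high / Measure: % inhibition / Compound: single nominal dose of 5.6 µM per compound / Replicates: single well per compound, no replicates / Reagent: ATP as calcium-mobilizing challenge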
OXTR potentiate – human OXTR potentiators, primary screen, fluorescence, CHO-OTR cells, Fluo-8 calcium | activation, % at 3 µM | Oxytocin receptor (Homo sapiens), P30559 | AID 2445, 2010 | 0.061% of 320,000 active | Fluo-8 calcium fluorescence, potentiator mode; 0% = oxytocin EC15, 100% = EC100;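 active = activation above that plate's cutoff, the mean activation of tested compounds plus 3 SD, cut at about 6.6% in these data, passing the limit was not always enough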
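Measured by – Fluo-8 calcium dye fluorescence · Test system – human OTR in CHO cells · Dosing – one concentration, 3.0 µM compound · Controls – EC15 oxytocin alone as 0%, 75 nM oxytocin as 100% · Evaluation – normalized max/min fluorescence ratio, % activation · Timing – 6 min pre-incubation, 100 s read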
V1R ag counter – agonists of human V1a receptor, primary screen, counter-screen for OXTR agonist project, fluorescence, CHO-V1R cells; Fluo-8 calcium fluorescence, agonist mode; 0% DMSO, 100% 3 nM vasopressin; AID 2797, 2010; activation, % at 3 µM; 0.25% of 320,000 active;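 active = activation above the mean activation of all tested compounds plus 3 SD, per screening run, cut at about 20% in these data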;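 note: signal is peak over basal fluorescence ratio across a 100 second FLIPR read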
Target sequence (P37288 whole entry, looked up): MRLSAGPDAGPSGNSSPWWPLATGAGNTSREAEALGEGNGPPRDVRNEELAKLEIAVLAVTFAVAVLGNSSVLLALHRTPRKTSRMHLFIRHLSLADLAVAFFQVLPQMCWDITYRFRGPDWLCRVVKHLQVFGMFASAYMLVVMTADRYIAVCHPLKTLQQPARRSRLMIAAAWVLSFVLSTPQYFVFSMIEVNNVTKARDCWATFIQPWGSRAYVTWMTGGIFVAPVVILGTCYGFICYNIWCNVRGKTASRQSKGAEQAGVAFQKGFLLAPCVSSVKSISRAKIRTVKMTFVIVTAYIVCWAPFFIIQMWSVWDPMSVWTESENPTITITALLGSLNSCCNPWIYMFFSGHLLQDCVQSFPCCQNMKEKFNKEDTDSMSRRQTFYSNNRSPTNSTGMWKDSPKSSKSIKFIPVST
Of the large screens only hits and unclear results are named; the others gave an inactive call. Hits are enriched below; roughly 2.6% of the tested compounds scored in any of these assays.

CCOc1cc(/C=C2\NC(=O)NC2=O)ccc1OC(C)C(=O)O (centres undefined)	OX1R antag-1 41.6
O=C(COC(=O)COc1ccccc1)Nc1ncc([N+](=O)[O-])s1	OX1R antag-1 43
C[C@@H]1COC(=O)[C@@H](Cc2ccc(F)cc2)C/C=C\C[C@@H](CC(=O)NCCO)C(=O)N1	none
COc1cc(OC)cc(C(=O)Nc2ccc(-n3cnnn3)c(C)c2)c1	none
O=C(COc1ccc(S(=O)(=O)N2CCOCC2)cc1)Nc1ccccc1Cl	none
O=C(O)CCC(=O)N1CCN(S(=O)(=O)c2ccc3ccccc3c2)CC1	none
COc1cccc(/C=N/NC(=O)CNC(=O)c2ccc(S(=O)(=O)N3CCCC3)cc2)c1OC	none
COc1ccc2cc3cc(C(=O)N4CCN(C5CCCCC5)CC4)oc3nc2c1	none
COc1ccc(C(=O)NCc2nnc(SCC(=O)N3CCc4ccccc43)n2Cc2ccccc2)cc1	none
O=C(Cn1cccn1)N1CCCC(N2CCN(c3ccccc3F)CC2)C1 (centres undefined)	none
O=C(COC(=O)c1ccc([N+](=O)[O-])o1)NC1CCCCC1	OX1R antag-1 24
Cc1cccc(OCC(=O)Nc2ccc3oc(=O)ccc3c2)c1C	CHO parental Ca 50
O=c1[nH]c(COc2ccc(Cl)cc2Br)nc2ccccc12	none
COc1ccccc1/C=C/CN1CCCC(CO)(Cc2cccc(Cl)c2)C1 (centres undefined)	OX1R antag-1 69.2, OX1R antag-2 61.0, CHO parental Ca 33.6
CCc1nnc(NC(=O)CN2CCCC(C)C2)s1 (centres undefined)	none
CCOC(=O)[C@@H]1[C@H]2COc3cc(OC)ccc3[C@H]2N2C(=O)N(c3ccc(C(F)(F)F)cc3)C(=O)[C@]12C	CHO parental Ca 49.6
CCC(C)Sc1cc(-c2nc3ccc(C)cn3c2NCc2ccccc2)ccc1OC (centres undefined)	OX1R antag-2 73, CHO parental Ca 97
CCN(CC)c1ccc(/C=C2/C(=O)c3ccc(C(=O)O)cc3C2=O)cc1	OX1R antag-2 83, OXTR ag 135, V1R ag counter 70
CCCCOc1ccc(S(=O)(=O)Nc2cccnc2)cc1	CHO parental Ca 38.9
Cc1ccnc(NC(=O)CNC(=O)c2ccc(Br)o2)c1	none
Cc1cccc(-n2c(C)nc3c(cnn3-c3ccc(F)cc3)c2=O)c1	CHO parental Ca 35
COc1ccc(C(=O)N2CCc3[nH]nc(-c4ccccc4)c3C2)cc1	none
C=CCN1C(=Nc2cccnc2)SCC1(O)c1ccc(C)cc1 (centres undefined)	CHO parental Ca 37
O=C(NCCc1ccc(Cl)cc1)Nc1ccc(Cl)cc1	none
COc1ccc(-n2ccnc2)cc1	none
c1ccc(-c2nc3c(ccc4ccccc43)[nH]2)nc1	OX1R antag-1 70.5
COc1cccc(CN2CC(C(=O)N3CCCO3)CCC2=O)c1 (centres undefined)	none
OC(Cn1ccnc1)c1ccc(Cl)cc1Cl (centres undefined)	none
N#CC(C#N)=C1C=CC=CN1/C(=C\c1ccco1)C(=O)c1ccc(Br)cc1	OX1R antag-1 61.4, CHO parental Ca 49.3
O=[N+]([O-])c1ccc(N2CCCCC2)cn1	none
Cc1ccc(C)c(N2CCN(S(=O)(=O)c3csc(C(N)=O)c3)CC2)c1	none
CC(C)(CNC(=O)c1ccc(-c2cccc(C(F)(F)F)c2)o1)N1CCOCC1	none
Cn1nnnc1Sc1ncnc2scc(-c3ccc([N+](=O)[O-])cc3)c12	OX1R antag-1 39.3
Cc1cc(/C=C2\C(=N)N3N=C(S(C)(=O)=O)SC3=NC2=O)c(C)n1Cc1ccccc1	OX1R antag-1 57.9
COc1ccc(-c2ccc3nnc(SCC(=O)N4CCCC4)n3n2)cc1	OX1R antag-1 55

Compound activity deposited in PubChem by The Scripps Research Institute Molecular Screening Center.
